According to paper PMC3677027 (The Biochemical journal, 2012):
Entries after “also recorded” stand apart in the source; their conditions may differ. Ends that are not written are not given here.

Assays:
EphA4 AP = EphA4 AP (Homo sapiens, UniProt P54764); assay: ELISA inhibition of EphA4 AP binding to immobilized ephrin-A5 Fc; conditions: for IC50 value relative to unmodified KYL (in words): KYL alanine scan, ELISA, 0.05 nM EphA4 AP, ephrin-A5 Fc immobilized
How it was run: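 Peptides (purity ≥85%) were made as 10 mM DMSO stocks and tested at varied concentrations. Each was incubated for 3 h with 0.05 nM EphA4 AP in protein A wells precoated with 1 µg/ml ephrin-A5 Fc. Bound AP was quantified with p-nitrophenyl phosphate substrate in SEAP buffer, read as absorbance at 405 nm, and inhibition was computed from that signal.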

[1] = Peptide stability in mouse serum; type: in vitro ADME; conditions: 37°C, ELISA read-out of residual antagonistic activity
How it was run: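 Peptide at 100, 200 or 500 µM (depending on peptide) was held in mouse serum at 37 °C and sampled over time. Samples were diluted 1:20 into protein A wells carrying 1 µg/ml ephrin-A5 Fc, with 0.05 nM EphA4 AP, for 30 min at 4 °C. Bound AP was read as OD405 and normalised: peptide-free serum = 0, unincubated peptide = 1.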

M32A EphA4 AP mutant = M32A EphA4 AP mutant (Homo sapiens, UniProt P54764, M60A); assay: ELISA binding to immobilized ephrin-A5 Fc
How it was run: (§1)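 Wild-type and mutant human EphA4 ephrin-binding domain–AP fusions were secreted from transfected HEK293T cells into Opti-MEM, and the medium was concentrated about 50-fold. Protein amount was estimated from AP activity. Ephrin-A5 Fc was captured at 0.5 µg/ml on protein A wells (1 h, RT, TBS/0.01% Tween 20), then EphA4 AP was added for 1 h. Bound AP was read with pNPP in SEAP buffer (pH 9.8) at OD405, minus Fc-only wells.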

T76A EphA4 AP mutant = T76A EphA4 AP mutant (Homo sapiens, UniProt P54764, T104A); assay: ELISA binding to immobilized ephrin-A5 Fc
How it was run: as §1

M136A EphA4 AP mutant = M136A EphA4 AP mutant (Homo sapiens, UniProt P54764, M164A); assay: ELISA binding to immobilized ephrin-A5 Fc
How it was run: as §1

S30A EphA4 AP mutant = S30A EphA4 AP mutant (Homo sapiens, UniProt P54764, S58A); assay: ELISA binding to immobilized ephrin-A5 Fc
How it was run: as §1

G132V EphA4 AP mutant = G132V EphA4 AP mutant (Homo sapiens, UniProt P54764, G160V); assay: ELISA binding to immobilized ephrin-A5 Fc
How it was run: as §1

F126A EphA4 AP mutant = F126A EphA4 AP mutant (Homo sapiens, UniProt P54764, F154A); assay: ELISA binding to immobilized ephrin-A5 Fc
How it was run: as §1

T41A EphA4 AP mutant = T41A EphA4 AP mutant (Homo sapiens, UniProt P54764, T69A); assay: ELISA binding to immobilized ephrin-A5 Fc
How it was run: as §1

I31A EphA4 AP mutant = I31A EphA4 AP mutant (Homo sapiens, UniProt P54764, I59A); assay: ELISA binding to immobilized ephrin-A5 Fc
How it was run: as §1

D123A EphA4 AP mutant = D123A EphA4 AP mutant (Homo sapiens, UniProt P54764, D151A); assay: ELISA binding to immobilized ephrin-A5 Fc
How it was run: as §1

D33A EphA4 AP mutant = D33A EphA4 AP mutant (Homo sapiens, UniProt P54764, D61A); assay: ELISA binding to immobilized ephrin-A5 Fc
How it was run: as §1

V129A EphA4 AP mutant = V129A EphA4 AP mutant (Homo sapiens, UniProt P54764, V157A); assay: ELISA binding to immobilized ephrin-A5 Fc
How it was run: as §1

A165S EphA4 AP mutant = A165S EphA4 AP mutant (Homo sapiens, UniProt P54764, A193S); assay: ELISA binding to immobilized ephrin-A5 Fc
How it was run: as §1

I131A EphA4 AP mutant = I131A EphA4 AP mutant (Homo sapiens, UniProt P54764, I159A); assay: ELISA binding to immobilized ephrin-A5 Fc
How it was run: as §1

R134A EphA4 AP mutant = R134A EphA4 AP mutant (Homo sapiens, UniProt P54764, R162A); assay: ELISA binding to immobilized ephrin-A5 Fc
How it was run: as §1

I39A EphA4 AP mutant = I39A EphA4 AP mutant (Homo sapiens, UniProt P54764, I67A); assay: ELISA binding to immobilized ephrin-A5 Fc
How it was run: as §1

Q43A EphA4 AP mutant = Q43A EphA4 AP mutant (Homo sapiens, UniProt P54764, Q71A); assay: ELISA binding to immobilized ephrin-A5 Fc
How it was run: as §1

[2] = molecular target: EphA4 ephrin-binding domain (residues 29-209) (human, UniProt P54764-1 29-209); assay: ITC
EphA4 Fc = EphA4 Fc (UniProt Q03137 20-547); assay: ELISA
[3] = read-out: inhibition of EphA4 AP binding to ephrin-A5 Fc

EphA4 AP, sequence (P54764 30-209 limits assumed): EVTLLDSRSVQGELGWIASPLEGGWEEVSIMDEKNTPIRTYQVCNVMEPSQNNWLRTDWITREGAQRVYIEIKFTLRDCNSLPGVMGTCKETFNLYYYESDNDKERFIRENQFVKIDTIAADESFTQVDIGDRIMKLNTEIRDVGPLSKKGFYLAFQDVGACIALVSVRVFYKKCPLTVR
T41A EphA4 AP mutant, sequence (P54764 30-209 T69A): as the sequence (P54764 30-209 limits assumed) above, with T40A counted along it
EphA4 ephrin-binding domain (residues 29-209), sequence (P54764 29-209): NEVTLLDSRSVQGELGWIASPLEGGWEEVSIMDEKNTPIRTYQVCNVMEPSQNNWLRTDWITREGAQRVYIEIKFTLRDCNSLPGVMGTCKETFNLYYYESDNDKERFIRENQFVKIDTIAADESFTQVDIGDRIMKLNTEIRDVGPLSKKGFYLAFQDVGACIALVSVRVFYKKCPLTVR
EphA4 Fc, sequence (Q03137 20-547): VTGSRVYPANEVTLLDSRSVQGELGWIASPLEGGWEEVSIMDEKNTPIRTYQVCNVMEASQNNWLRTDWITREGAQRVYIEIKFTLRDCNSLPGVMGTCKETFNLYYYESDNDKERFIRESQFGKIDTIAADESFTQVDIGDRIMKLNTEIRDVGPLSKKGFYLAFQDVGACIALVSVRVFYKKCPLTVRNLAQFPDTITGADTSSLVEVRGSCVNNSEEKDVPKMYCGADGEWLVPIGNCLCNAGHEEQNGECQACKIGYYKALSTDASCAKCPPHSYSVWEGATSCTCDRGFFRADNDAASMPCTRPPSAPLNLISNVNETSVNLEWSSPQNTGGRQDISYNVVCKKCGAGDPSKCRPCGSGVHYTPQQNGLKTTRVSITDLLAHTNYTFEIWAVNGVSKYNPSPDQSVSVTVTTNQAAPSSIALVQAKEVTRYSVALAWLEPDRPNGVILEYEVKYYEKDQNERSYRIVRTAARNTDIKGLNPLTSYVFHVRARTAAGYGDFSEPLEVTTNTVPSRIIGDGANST
T76A EphA4 AP mutant, sequence (P54764 30-209 T104A): as the sequence (P54764 30-209 limits assumed) above, with T75A counted along it
A165S EphA4 AP mutant, sequence (P54764 30-209 A193S): as the sequence (P54764 30-209 limits assumed) above, with A164S counted along it
V129A EphA4 AP mutant, sequence (P54764 30-209 V157A): as the sequence (P54764 30-209 limits assumed) above, with V128A counted along it
S30A EphA4 AP mutant, sequence (P54764 30-209 S58A): as the sequence (P54764 30-209 limits assumed) above, with S29A counted along it
M136A EphA4 AP mutant, sequence (P54764 30-209 M164A): as the sequence (P54764 30-209 limits assumed) above, with M135A counted along it
Q43A EphA4 AP mutant, sequence (P54764 30-209 Q71A): as the sequence (P54764 30-209 limits assumed) above, with Q42A counted along it
I39A EphA4 AP mutant, sequence (P54764 30-209 I67A): as the sequence (P54764 30-209 limits assumed) above, with I38A counted along it
F126A EphA4 AP mutant, sequence (P54764 30-209 F154A): as the sequence (P54764 30-209 limits assumed) above, with F125A counted along it
G132V EphA4 AP mutant, sequence (P54764 30-209 G160V): as the sequence (P54764 30-209 limits assumed) above, with G131V counted along it
M32A EphA4 AP mutant, sequence (P54764 30-209 M60A): as the sequence (P54764 30-209 limits assumed) above, with M31A counted along it
I31A EphA4 AP mutant, sequence (P54764 30-209 I59A): as the sequence (P54764 30-209 limits assumed) above, with I30A counted along it
D123A EphA4 AP mutant, sequence (P54764 30-209 D151A): as the sequence (P54764 30-209 limits assumed) above, with D122A counted along it
D33A EphA4 AP mutant, sequence (P54764 30-209 D61A): as the sequence (P54764 30-209 limits assumed) above, with D32A counted along it
R134A EphA4 AP mutant, sequence (P54764 30-209 R162A): as the sequence (P54764 30-209 limits assumed) above, with R133A counted along it
I131A EphA4 AP mutant, sequence (P54764 30-209 I159A): as the sequence (P54764 30-209 limits assumed) above, with I130A counted along it

Molecule: KYLPYWPVLASL [KYL-Ala10]
- IC50 value relative to unmodified KYL (in words) (EphA4 AP): comparable to that of unmodified KYL

Molecule: KYLPYWPVLSAL [KYL-Ala11]
- IC50 value relative to unmodified KYL (in words) (EphA4 AP): comparable to that of unmodified KYL

Molecule: KYLPYWPVLSSL [KYL]
- inhibition at 5 µM (EphA4 AP; [3]): ~80%

Molecule: VTMEAINLAFPG [VTM]
- inhibition at 25 µM (EphA4 AP; [3]): ~80%
- relative stability in mouse serum (in words) [1]: more stable than KYL and APY

B1: ephrin-A5: natural ephrin ligand of EphA4, used as Fc fusion (R&D Systems) (protein)
chain: QDPGSKAVADRYAVYWNSSNPRFQRGDYHIDVCINDYLDVFCPHYEDSVPEDKTERYVLYMVNFDGYSACDHTSKGFKRWECNRPHSPNGPLKFSEKFQLFTPFSLGFEFRPGREYFYISSAIPDNGRRSCLKLKVFVRPTNSCMKTIGVHDRVFDVNDKVENSLEPADDTVHESAEPSRGEN
modifications: left off: Fc, end not stated, kept
- effect of mutation on ephrin-A5 binding (in words) (M32A EphA4 AP mutant): also affect ephrin-A5 binding
- effect of mutation on ephrin-A5 binding (in words) (T76A EphA4 AP mutant): severely impair
- effect of mutation on ephrin-A5 binding (in words) (M136A EphA4 AP mutant): also affect ephrin-A5 binding
- effect of mutation on ephrin-A5 binding (in words) (S30A EphA4 AP mutant): do not substantially affect
- effect of mutation on ephrin-A5 binding (in words) (G132V EphA4 AP mutant): do not substantially affect
- effect of mutation on ephrin-A5 binding (in words) (F126A EphA4 AP mutant): severely impair
- effect of mutation on ephrin-A5 binding (in words) (T41A EphA4 AP mutant): do not substantially affect; also recorded: does not affect ephrin-A5 binding
- effect of mutation on ephrin-A5 binding (in words) (I31A EphA4 AP mutant): also affect ephrin-A5 binding
- effect of mutation on ephrin-A5 binding (in words) (D123A EphA4 AP mutant): also affect ephrin-A5 binding
- effect of mutation on ephrin-A5 binding (in words) (D33A EphA4 AP mutant): also affect ephrin-A5 binding
- effect of mutation on ephrin-A5 binding (in words) (V129A EphA4 AP mutant): do not substantially affect
- effect of mutation on ephrin-A5 binding (in words) (A165S EphA4 AP mutant): also affect ephrin-A5 binding
- effect of mutation on ephrin-A5 binding (in words) (I131A EphA4 AP mutant): severely impair
- effect of mutation on ephrin-A5 binding (in words) (R134A EphA4 AP mutant): severely impair
- effect of mutation on ephrin-A5 binding (in words) (I39A EphA4 AP mutant): do not substantially affect
- effect of mutation on ephrin-A5 binding (in words) (Q43A EphA4 AP mutant): also affect ephrin-A5 binding

B2: VTM peptide (peptide)
peptide: VTMEAINLAFPG
- Kd [2]: 4700 ± 100 nM

B3: VTM-Ala12 (peptide)
peptide: VTMEAINLAFPA
- fold reduction of inhibitory potency against unmodified VTM (EphA4 Fc): < 2 fold

B4: KYL peptide (peptide)
peptide: KYLPYWPVLSSL
- Kd [2]: 850 ± 150 nM
